Measurements: paper PMC3026963 (The Biochemical journal, 2010)

How the values were obtained:
[1] = tested on: CK2 holoenzyme; assay: CK2 holoenzyme activity towards protein and peptide substrates; assay type: biochemical, human; conditions: results not shown
In short: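 Recombinant human CK2α and CK2β expressed in E. coli; holoenzyme formed by pre-incubating CK2α with 10-fold molar excess of CK2β. Radiolabel incorporation was measured; at least three independent experiments were averaged.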

[2] = target: CK2α catalytic subunit (Homo sapiens, UniProt P68400); assay: In vitro phosphorylation assay of CK2α with peptide substrate RRRADDSDDDDD; assay type: biochemical
In short: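 Activity is expressed as % of no-peptide control, as the mean of at least three independent experiments. Full-length murine NBD1ΔF508 (389–673) tests were run at 350 μM ATP.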

CK2α catalytic subunit, sequence (P68400 whole entry): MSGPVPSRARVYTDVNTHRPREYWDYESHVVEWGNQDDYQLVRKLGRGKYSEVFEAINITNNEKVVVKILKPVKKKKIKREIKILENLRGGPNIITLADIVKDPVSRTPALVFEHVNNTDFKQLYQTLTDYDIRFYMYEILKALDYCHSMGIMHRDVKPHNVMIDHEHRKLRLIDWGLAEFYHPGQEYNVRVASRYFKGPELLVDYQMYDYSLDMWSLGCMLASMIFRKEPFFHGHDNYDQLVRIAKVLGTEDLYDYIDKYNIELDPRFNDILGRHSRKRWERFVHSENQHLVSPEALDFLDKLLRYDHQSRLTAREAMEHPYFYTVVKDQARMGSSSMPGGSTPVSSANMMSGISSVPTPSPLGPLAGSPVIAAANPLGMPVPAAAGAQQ

- effect on CK2 holoenzyme [1]: no appreciable effect
- inhibition of CK2α by the full-length protein ([2]; concentration raised up to 20 μM, results not shown): no significant inhibition
B1: NBD1ΔF508: purified ΔF508 mutated recombinant murine NBD1 (nucleotide-binding domain 1 of CFTR; sequence 389–673) (protein)
chain: TTGIIMENVTAFWEEGFGELLEKVQQSNGDRKHSSDENNVSFSHLCLVGNPVLKNINLNIEKGEMLAITGSTGSGKTSLLMLILGELEASEGIIKHSGRVSFCSQFSWIMPGTIKENIIGVSYDEYRYKSVVKACQLQQDITKFAEQDNTVLGEGGVTLSGGQRARISLARAVYKDADLYLLDSPFGYLDVFTEEQVFESCVCKLMANKTRILVTSKMEHLRKADKILILHQGSSYFYGTFSELQSLRPDFSSKLMGYDTFDQFTEERRSSILTETLRRFSVDD
- effect on inhibition of CK2α by the ΔF508 peptide ([2]; 50 μM NBD1ΔF508, 350 μM ATP): abrogates the inhibitory efficacy of the ΔF508 peptide
